Assay results: ChEMBL document CHEMBL4270643, “Structure-based drug design: Synthesis and biological evaluation of quinazolin-4-amine derivatives as selective Aurora A kinase inhibitors” (Eur J Med Chem, 2018)
Calls of active or inactive are those of the source. The rule behind the calls is not given here.

Columns and labels:
Mus musculus [1] = test: Toxicity in BALB/c athymic nude mouse xenografted with human MDA-MB-231 cells assessed as effect on HCT level at 30 mg/kg, ig administered every 2 days for 18 days measured post last dose; type: organism-based; settings: in vivo, po
Summary of the method: (§1)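 After the 18-day intragastric course (every 2 days), blood cell counts taken from untreated, vehicle and dosed mice; groups compared by unpaired two-tailed t-test; mean ±SD, n=4.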

MCF7 = test: Antiproliferative activity against human MCF7 cells after 48 hrs by CCK8 assay; type: functional, cell-based; settings: Homo sapiens, MCF7, 48 h; read-out: IC50
SK-BR-3 = test: Antiproliferative activity against human SKBR3 cells after 48 hrs by CCK8 assay; type: functional, cell-based; settings: Homo sapiens, SK-BR-3, 48 h; read-out: IC50
MDA-MB-231 [2] = test: Induction of morphological changes in human MDA-MB-231 cells assessed as defects in chromosomal alignment at 1 uM by DAPI staining based microscopic analysis; type: functional, cell-based
Summary of the method: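 MDA-MB-231 cells incubated 24 h with 1 µM compound or 0.1% DMSO; immunofluorescence imaging of centrosomes, spindles and nuclei at ×1000 to score spindle polarity and chromosome alignment at the metaphase plate.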

Mus musculus [3] = test: Toxicity in BALB/c athymic nude mouse xenografted with human MDA-MB-231 cells assessed as effect on liver weight at 30 mg/kg, ig administered every 2 days for 18 days measured post last dose; type: organism-based; settings: in vivo, po
Summary of the method: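 Xenograft-bearing nude mice dosed intragastrically every 2 days for 18 days; body weight tracked throughout. After treatment ended, liver, lung, kidney and spleen weighed in untreated, vehicle and dosed groups; unpaired two-tailed t-test; mean ±SD, n=4.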

[4] = molecular target: T1, Aurora kinase A (Homo sapiens) (UniProt O14965); test: Inhibition of Aurora A phosphorylation at Thr288 residue in human 293T cells at 1 to 2 uM after 24 hrs by western blot analysis; type: cell-based
T1 sequence (whole entry): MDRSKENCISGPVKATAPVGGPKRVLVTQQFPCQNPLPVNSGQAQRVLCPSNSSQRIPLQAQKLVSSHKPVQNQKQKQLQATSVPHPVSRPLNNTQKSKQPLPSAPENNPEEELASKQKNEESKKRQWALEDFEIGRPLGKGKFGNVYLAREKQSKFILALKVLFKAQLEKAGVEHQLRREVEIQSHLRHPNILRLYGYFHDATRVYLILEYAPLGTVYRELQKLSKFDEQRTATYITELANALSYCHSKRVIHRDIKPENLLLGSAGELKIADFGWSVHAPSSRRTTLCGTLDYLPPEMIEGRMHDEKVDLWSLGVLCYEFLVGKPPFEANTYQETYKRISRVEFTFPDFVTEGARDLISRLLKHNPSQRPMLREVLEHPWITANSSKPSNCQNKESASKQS
Summary of the method: (§2)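 293T cells treated 24 h with increasing doses or 0.1% DMSO control; lysates probed by Western blot for p-Aurora A (Thr288) and p-histone H3 (Ser10), with GAPDH as loading control.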

HeLa = test: Antiproliferative activity against human HeLa cells after 48 hrs by CCK8 assay; type: functional, cell-based; settings: Homo sapiens, HeLa, 48 h; read-out: IC50
Aurora kinase A = molecular target: T2, Aurora kinase A (Homo sapiens, UniProt O14965); test: Inhibition of Aurora A (unknown origin) using FAM-labelled peptide as substrate pretreated for 10 mins followed by substrate addition and measured after 60 mins by fluorescence assay
T2 sequence (O14965 whole entry): T1 sequence (whole entry)
Summary of the method: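 Kinase IC50 values are the mean of at least two independent experiments; selectivity is the Aurora A/B ratio of these IC50s.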

DU-145 = test: Antiproliferative activity against human DU145 cells after 48 hrs by CCK8 assay; type: functional, cell-based; settings: DU-145, 48 h
MDA-MB-231 [5] = test: Cell cycle arrest in human MDA-MB-231 cells assessed as accumulation of cells with 4N/8N DNA content after 24 hrs by propidium iodide staining based flow cytometry; type: functional
Summary of the method: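 MDA-MB-231 cells exposed to test compound at indicated doses, MLN8237, or 0.1% DMSO control for 24 h; cell-cycle distribution, including G2/M and 4N/8N populations, read by flow cytometry.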

[6] = molecular target: T1, Aurora kinase A (Homo sapiens); test: Inhibition of Aurora A phosphorylation at Thr288 residue in human 293T cells at 1 uM after 24 hrs by western blot analysis; type: cell-based; summary of the method: as §2
Mus musculus [7] = test: Toxicity in BALB/c athymic nude mouse xenografted with human MDA-MB-231 cells assessed as effect on RDW-CV level at 30 mg/kg, ig administered every 2 days for 18 days measured post last dose; type: organism-based; settings: in vivo, po; summary of the method: as §1
Mus musculus [8] = test: Toxicity in BALB/c athymic nude mouse xenografted with human MDA-MB-231 cells assessed as effect on RDW-SD level at 30 mg/kg, ig administered every 2 days for 18 days measured post last dose; type: organism-based; settings: in vivo, po; summary of the method: as §1
Mus musculus [9] = test: Toxicity in BALB/c athymic nude mouse xenografted with human MDA-MB-231 cells assessed as effect on RBC level at 30 mg/kg, ig administered every 2 days for 18 days measured post last dose; type: organism-based; settings: in vivo, po; summary of the method: as §1

IC50 (MCF7): 2.23 µM
IC50 (SK-BR-3): 2.4 µM
inhibition [4]: Active
IC50 (HeLa): 0.45 µM
IC50 (Aurora kinase A): 0.038 µM
IC50 (DU-145): 2.05 µM
inhibition [6]: Active
Compound: CCOC(=O)C1CCN(c2ccc3c(Nc4cc(C)[nH]n4)nc(-c4ccccc4)nc3c2)CC1
Activity (Mus musculus [1]): Non-Toxic
Activity (MDA-MB-231 [2]): Active
Activity (Mus musculus [3]): Non-Toxic
Activity (MDA-MB-231 [5]): Dose-dependent effect
Activity (Mus musculus [7]): Non-Toxic
Activity (Mus musculus [8]): Non-Toxic
Activity (Mus musculus [9]): Non-Toxic
